Measurements reported in ChEMBL document CHEMBL4334445, “Caspase-Dependent Apoptosis in Prostate Cancer Cells and Zebrafish by Corchorusoside C from Streptocaulon juventas” (J Nat Prod, 2019).
The source made the active and inactive calls. The calls are words filed in the database; no cut-off is given here.

Key:
[1] = Toxicity in 24 hrs post fertilized zebrafish embryo assessed as malformation of spine curvature at 50 uM measured after 24 hrs by microscopic analysis; set-up: species or system Danio rerio; conditions: in vivo
In short: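 Zebrafish embryos raised in an automated housing system at 28 °C to 24 hpf, then exposed for 24 h to test agent at 50 μM in vehicle (1% DMSO in water). Digoxin and cycloheximide at 50 μM served as positive controls, with an untreated control. Morphology was then inspected and photographed by light microscopy.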

[2] = biological target: Sodium/potassium-transporting ATPase (Homo sapiens) (UniProt P05023+P14415+P05026+P50993+P54709+P13637+Q13733+P54710); experiment: Inhibition of Na+/K+ ATPase pump in human DU145 cells assessed as increase in intracellular calcium level at 50 uM measured after 5 hrs by Fura-2/AM dye based fluorescence assay; type: cell-based
In short: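 DU-145 cells at 1×10^4 per well treated 5 h (0–50 μM), DMSO/water negative control; medium removed, loaded with 5 μM fura-2 AM then 2.5 mM probenecid; intracellular Ca2+ from emission 510 nm ratio at 340/380 nm excitation; two independent experiments.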

HT-29 = experiment: Cytotoxicity against human HT-29 cells assessed as reduction in cell viability measured after 72 hrs by SRB assay; type: functional, cell-based; conditions: HT-29, 72 h
HeLa = experiment: Cytotoxicity against human HeLa cells assessed as reduction in cell viability measured after 72 hrs by SRB assay; type: functional, cell-based
DU-145 = experiment: Cytotoxicity against human DU145 cells assessed as reduction in cell viability measured after 72 hrs by SRB assay; type: functional, cell-based; conditions: DU-145, 72 h
PC-3 = experiment: Cytotoxicity against human PC3 cells assessed as reduction in cell viability measured after 72 hrs by SRB assay; type: functional, cell-based; conditions: PC-3, 72 h
MDA-MB-231 = experiment: Cytotoxicity against human MDA-MB-231 cells assessed as reduction in cell viability measured after 72 hrs by SRB assay; type: functional, cell-based; conditions: MDA-MB-231, 72 h

Row | SMILES | Activity [1] | inhibition [2] | IC50 (HT-29) [nM] | IC50 (HeLa) [nM] | IC50 (DU-145) [nM] | IC50 (PC-3) [nM] | IC50 (MDA-MB-231) [nM]
1 | C[C@H]1O[C@@H](O[C@H]2[C@@H](O)C[C@H](O[C@H]3[C@@H](O)C[C@H](O[C@H]4CC[C@@]5(C)[C@H](CC[C@@H]6[C@@H]5C[C@@H](O)[C@]5(C)[C@@H](C7=CC(=O)OC7)CC[C@]65O)C4)O[C@@H]3C)O[C@@H]2C)C[C@H](O)[C@@H]1O [DIGOXIN] | Toxic | Active |  |  |  |  | 
2 | CC(=O)O[C@H]1C(=O)[C@@]2(C)[C@H]([C@H](OC(=O)c3ccccc3)[C@]3(O)C[C@H](OC(=O)[C@H](O)[C@@H](NC(=O)c4ccccc4)c4ccccc4)C(C)=C1C3(C)C)[C@]1(OC(C)=O)CO[C@@H]1C[C@@H]2O [PACLITAXEL] |  |  | 2 | 5 | 4 | 170 | 100
